Test results as given in ChEMBL document CHEMBL2380211, “Conformational restriction in a series of GPR119 agonists: differences in pharmacology between mouse and human” (Bioorg Med Chem Lett, 2013).
Converted amounts (≈) assume the structure as drawn.

Key:
[1] = 1-octanol-aqueous phosphate buffer distribution coefficient, log D of the compound at pH 7.4 after 30 mins by shake-flask method; assay type: physicochemical
In short: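 Partition of compound between 1-octanol and aqueous phosphate buffer, pH 7.4.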

[2] = Intrinsic clearance in rat hepatocytes measured per 10^6 cells; assay type: ADME, cell-based, Hepatocyte; settings: read-out: CLH
[3] = Apparent permeability from apical to basolateral side in MDCK cells at 10 uM; assay type: ADME, cell-based, Canis lupus familiaris; settings: dog
In short: (§1)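 Compound incubated at 10 µM with cultured MDCK epithelial cells. Apparent permeability measured in both directions, A-B and B-A.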

[4] = Half life in rat at 2 mg/kg, iv; assay type: ADME, organism-based; design: dose 2 mg/kg, route intravenous; settings: in vivo
In short: (§2)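 Rats dosed at 2 mg/kg IV in 5% DMSO:95% hydroxypropyl beta cyclodextrin, and at 5 mg/kg orally as a 0.1% pluronic F127 suspension, both at 5 mL/kg.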

[5] = Volume of distribution at steady state in rat at 2 mg/kg, iv and 5 mg/kg, po; assay type: ADME, organism-based; settings: in vivo, read-out: Vdss; in short: as §2
[6] = Plasma clearance in rat at 2 mg/kg, iv and 5 mg/kg, po; assay type: ADME, organism-based; in short: as §2
[7] = Oral bioavailability in rat at 5 mg/kg; assay type: ADME, organism-based; settings: in vivo; in short: as §2
[8] = AUC in rat at 2 mg/kg, iv and 5 mg/kg, po; assay type: ADME, organism-based; settings: plasma; in short: as §2
[9] = Apparent permeability from basolateral to apical side in MDCK cells at 10 uM; assay type: ADME, cell-based, Canis lupus familiaris; settings: dog; in short: as §1
[10] = system: Mus musculus; assay: Antidiabetic activity in C57BL6/JAX mouse assessed as reduction in blood glucose AUC at 50 mg/kg administered 30 mins prior to glucose challenge measured up to 90 mins by OGTT relative to control; assay type: functional; design: scale not given: the % may be the effect or the level left
In short: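 C57BL6/JAX mice given compound at 50 mg/kg, 30 min before a 2 g/kg oral glucose load. Blood glucose followed to 90 min. Value is the % reduction in blood glucose AUC.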

[11] = Half life in rat at 5 mg/kg, po; assay type: ADME, organism-based; design: dose 5 mg/kg, route oral; settings: in vivo; in short: as §2
[12] = target: T1, Glucose-dependent insulinotropic receptor (Mus musculus, UniProt Q7TQP3); assay: Displacement of [3H]-N-(2-fluoro-4-methylsulfonyl-phenyl)-6-[4-(3-isopropyl-1,2,4-oxadiazol-5-yl)-1-piperidyl]-5-nitro-pyrimidin-4-amine from mouse GPR119 overexpressed in baculovirus infected Sf21 cell membranes after 120 mins by scintillation counting analysis
T1 sequence (Q7TQP3 whole entry): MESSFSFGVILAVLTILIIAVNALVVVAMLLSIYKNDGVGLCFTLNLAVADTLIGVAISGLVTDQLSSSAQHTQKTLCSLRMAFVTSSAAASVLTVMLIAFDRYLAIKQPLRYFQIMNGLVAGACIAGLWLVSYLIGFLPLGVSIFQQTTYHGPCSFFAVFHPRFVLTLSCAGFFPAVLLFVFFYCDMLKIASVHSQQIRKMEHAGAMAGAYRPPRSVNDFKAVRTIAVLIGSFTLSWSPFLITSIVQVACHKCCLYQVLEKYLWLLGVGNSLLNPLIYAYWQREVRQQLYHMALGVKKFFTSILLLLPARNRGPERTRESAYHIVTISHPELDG

[13] = target: T2, Glucose-dependent insulinotropic receptor (Homo sapiens, UniProt Q8TDV5); assay: Agonist activity at human GPR119 overexpressed in HEK293S cells assessed as change in cAMP level after 45 mins by HTRF assay; assay type: functional, cell-based
T2 sequence (Q8TDV5 whole entry): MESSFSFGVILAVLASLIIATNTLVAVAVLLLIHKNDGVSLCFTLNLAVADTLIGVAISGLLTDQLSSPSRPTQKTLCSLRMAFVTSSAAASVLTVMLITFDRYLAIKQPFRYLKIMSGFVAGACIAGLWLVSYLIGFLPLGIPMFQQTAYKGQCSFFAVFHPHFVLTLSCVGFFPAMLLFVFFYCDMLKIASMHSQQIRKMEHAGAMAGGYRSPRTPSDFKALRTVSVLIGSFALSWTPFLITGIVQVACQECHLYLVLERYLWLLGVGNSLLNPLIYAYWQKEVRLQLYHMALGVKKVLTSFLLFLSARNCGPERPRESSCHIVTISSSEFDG

[14] = target: T2, Glucose-dependent insulinotropic receptor; assay: Displacement of [3H]-N-(2-fluoro-4-methylsulfonyl-phenyl)-6-[4-(3-isopropyl-1,2,4-oxadiazol-5-yl)-1-piperidyl]-5-nitro-pyrimidin-4-amine from human GPR119 overexpressed in baculovirus infected Sf21 cell membranes after 120 mins by scintillation counting analysis
[15] = target: T1, Glucose-dependent insulinotropic receptor; assay: Agonist activity at mouse GPR119 overexpressed in HEK293S cells assessed as change in cAMP level after 45 mins by HTRF assay; assay type: functional, cell-based
[16] = target: T3, Cytochrome P450 1A2 (Homo sapiens, UniProt P05177); assay: Inhibition of CYP1A2 (unknown origin); assay type: ADME
T3 sequence (P05177 whole entry): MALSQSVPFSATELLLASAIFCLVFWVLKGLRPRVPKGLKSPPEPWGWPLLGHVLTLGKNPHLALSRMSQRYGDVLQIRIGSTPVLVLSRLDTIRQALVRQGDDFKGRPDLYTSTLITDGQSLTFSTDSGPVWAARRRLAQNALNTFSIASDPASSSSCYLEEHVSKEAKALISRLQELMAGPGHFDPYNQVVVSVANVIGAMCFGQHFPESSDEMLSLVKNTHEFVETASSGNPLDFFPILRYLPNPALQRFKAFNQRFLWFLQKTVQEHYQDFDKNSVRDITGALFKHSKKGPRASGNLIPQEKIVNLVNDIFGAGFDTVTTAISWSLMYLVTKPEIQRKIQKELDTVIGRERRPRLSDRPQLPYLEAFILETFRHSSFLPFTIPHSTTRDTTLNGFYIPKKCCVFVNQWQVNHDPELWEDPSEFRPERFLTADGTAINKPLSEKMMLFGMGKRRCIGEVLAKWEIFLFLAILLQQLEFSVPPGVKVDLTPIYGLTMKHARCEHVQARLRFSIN

[17] = target: Cytochrome P450 2C19 (Homo sapiens, UniProt P33261); assay: Inhibition of CYP2C19 (unknown origin); assay type: ADME
[18] = target: Voltage-gated inwardly rectifying potassium channel KCNH2 (Homo sapiens, UniProt Q12809); assay: Inhibition of human ERG by IonWorks assay
[19] = target: Cytochrome P450 2D6 (Homo sapiens, UniProt P10635); assay: Inhibition of CYP2D6 (unknown origin); assay type: ADME
[20] = target: Cytochrome P450 2C9 (Homo sapiens, UniProt P11712); assay: Inhibition of CYP2C9 (unknown origin); assay type: ADME
[21] = target: Cytochrome P450 3A4 (Homo sapiens, UniProt P08684); assay: Inhibition of CYP3A4 (unknown origin); assay type: ADME
[22] = Fraction unbound in mouse plasma by equilibrium dialysis method; assay type: ADME, cell-free
[23] = Aqueous solubility of the compound in phosphate buffer at pH 7.4 at 25 degC after 24 hrs by LC-UV analysis; assay type: physicochemical
[24] = Fraction unbound in rat plasma by equilibrium dialysis method; assay type: ADME, cell-free

Chain of Cytochrome P450 2C19 (P33261 whole entry): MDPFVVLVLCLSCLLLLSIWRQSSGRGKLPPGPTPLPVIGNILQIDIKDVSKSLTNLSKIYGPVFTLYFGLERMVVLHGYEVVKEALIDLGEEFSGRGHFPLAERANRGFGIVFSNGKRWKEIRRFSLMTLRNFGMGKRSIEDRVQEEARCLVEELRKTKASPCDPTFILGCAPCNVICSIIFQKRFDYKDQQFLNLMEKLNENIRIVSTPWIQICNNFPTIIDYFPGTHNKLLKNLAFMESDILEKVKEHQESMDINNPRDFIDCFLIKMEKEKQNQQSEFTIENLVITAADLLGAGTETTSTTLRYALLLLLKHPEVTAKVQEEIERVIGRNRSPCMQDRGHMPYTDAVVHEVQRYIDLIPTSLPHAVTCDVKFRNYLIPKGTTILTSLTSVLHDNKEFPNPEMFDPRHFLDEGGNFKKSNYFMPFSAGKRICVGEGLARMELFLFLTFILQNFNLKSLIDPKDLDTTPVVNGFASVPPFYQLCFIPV
Chain of Cytochrome P450 2C9 (P11712 whole entry): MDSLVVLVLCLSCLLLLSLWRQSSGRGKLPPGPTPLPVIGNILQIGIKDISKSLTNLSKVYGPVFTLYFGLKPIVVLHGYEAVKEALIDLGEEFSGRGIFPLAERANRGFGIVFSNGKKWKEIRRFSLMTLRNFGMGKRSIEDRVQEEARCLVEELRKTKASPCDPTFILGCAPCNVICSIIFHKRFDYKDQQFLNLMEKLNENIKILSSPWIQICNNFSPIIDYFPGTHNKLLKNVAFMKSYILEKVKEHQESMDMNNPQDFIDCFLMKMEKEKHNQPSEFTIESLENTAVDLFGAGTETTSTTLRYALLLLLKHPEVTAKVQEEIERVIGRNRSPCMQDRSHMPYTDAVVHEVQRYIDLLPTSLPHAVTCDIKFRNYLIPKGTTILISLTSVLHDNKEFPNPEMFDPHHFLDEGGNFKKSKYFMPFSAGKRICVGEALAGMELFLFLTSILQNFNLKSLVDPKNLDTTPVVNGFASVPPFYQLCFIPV
Chain of Cytochrome P450 3A4 (P08684 whole entry): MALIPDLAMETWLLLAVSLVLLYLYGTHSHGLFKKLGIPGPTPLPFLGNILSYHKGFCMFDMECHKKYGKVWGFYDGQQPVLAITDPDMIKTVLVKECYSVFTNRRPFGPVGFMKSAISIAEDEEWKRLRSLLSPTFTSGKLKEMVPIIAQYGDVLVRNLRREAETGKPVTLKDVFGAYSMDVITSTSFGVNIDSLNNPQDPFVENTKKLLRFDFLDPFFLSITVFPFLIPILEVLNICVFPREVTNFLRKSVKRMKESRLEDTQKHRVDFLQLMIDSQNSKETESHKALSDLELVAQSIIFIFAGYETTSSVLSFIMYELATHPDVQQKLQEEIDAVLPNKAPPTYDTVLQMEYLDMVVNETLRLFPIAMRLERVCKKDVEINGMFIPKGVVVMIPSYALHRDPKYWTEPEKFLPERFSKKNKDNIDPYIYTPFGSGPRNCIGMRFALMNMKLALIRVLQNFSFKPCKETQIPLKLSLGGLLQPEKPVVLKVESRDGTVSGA
Chain of Cytochrome P450 2D6 (P10635 whole entry): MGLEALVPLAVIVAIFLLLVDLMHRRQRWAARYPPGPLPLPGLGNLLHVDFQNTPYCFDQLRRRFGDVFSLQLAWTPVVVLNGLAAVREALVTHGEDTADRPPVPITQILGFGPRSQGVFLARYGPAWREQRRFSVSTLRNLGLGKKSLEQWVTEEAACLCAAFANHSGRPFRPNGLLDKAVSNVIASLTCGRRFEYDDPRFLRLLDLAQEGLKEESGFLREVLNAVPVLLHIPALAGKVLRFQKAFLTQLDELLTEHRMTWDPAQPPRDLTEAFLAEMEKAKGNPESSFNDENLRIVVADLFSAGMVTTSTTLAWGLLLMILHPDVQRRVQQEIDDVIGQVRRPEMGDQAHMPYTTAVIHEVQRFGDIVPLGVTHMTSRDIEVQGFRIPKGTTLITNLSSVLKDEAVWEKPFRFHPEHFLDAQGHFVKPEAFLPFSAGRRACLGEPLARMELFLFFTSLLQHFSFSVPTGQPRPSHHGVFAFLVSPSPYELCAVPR
Chain of Voltage-gated inwardly rectifying potassium channel KCNH2 (Q12809 whole entry): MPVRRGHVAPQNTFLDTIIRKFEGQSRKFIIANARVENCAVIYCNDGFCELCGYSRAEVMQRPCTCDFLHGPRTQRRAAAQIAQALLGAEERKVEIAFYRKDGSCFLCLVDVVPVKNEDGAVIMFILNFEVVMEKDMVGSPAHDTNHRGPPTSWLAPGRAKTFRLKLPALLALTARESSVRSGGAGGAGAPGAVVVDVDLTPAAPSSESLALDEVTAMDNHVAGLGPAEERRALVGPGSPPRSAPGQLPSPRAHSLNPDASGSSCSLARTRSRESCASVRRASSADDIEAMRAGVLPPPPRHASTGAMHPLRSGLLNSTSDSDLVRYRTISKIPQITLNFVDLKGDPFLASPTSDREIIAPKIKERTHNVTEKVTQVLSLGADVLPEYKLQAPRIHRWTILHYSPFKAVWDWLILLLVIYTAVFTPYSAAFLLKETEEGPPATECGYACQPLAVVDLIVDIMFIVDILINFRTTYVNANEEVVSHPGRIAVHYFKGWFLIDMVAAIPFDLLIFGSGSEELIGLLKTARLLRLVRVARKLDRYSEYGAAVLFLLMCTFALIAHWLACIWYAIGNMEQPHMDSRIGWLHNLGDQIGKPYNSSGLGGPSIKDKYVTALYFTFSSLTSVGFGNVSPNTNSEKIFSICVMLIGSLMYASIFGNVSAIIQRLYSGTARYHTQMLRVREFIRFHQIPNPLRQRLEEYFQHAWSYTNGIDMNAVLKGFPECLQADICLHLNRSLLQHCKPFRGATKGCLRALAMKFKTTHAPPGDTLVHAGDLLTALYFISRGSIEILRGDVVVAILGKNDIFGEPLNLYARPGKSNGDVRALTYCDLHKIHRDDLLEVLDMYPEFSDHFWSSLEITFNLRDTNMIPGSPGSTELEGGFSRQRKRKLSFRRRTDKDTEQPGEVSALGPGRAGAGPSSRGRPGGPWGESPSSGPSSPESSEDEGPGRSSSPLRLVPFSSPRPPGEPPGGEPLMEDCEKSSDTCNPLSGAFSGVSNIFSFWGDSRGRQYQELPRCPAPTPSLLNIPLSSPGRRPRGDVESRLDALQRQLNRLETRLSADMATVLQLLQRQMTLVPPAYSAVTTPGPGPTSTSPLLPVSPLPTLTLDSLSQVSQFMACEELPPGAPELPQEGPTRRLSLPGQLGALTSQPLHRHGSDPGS

SMILES: C[C@@H]1CN(C(=O)OCC(F)(F)F)CCN1c1ncc(OCc2ccncc2C#N)cn1
- logD at 0.5 h [1]: 3
- hepatocyte CLint [2]: 27 µL/min/1e6 cells
- Papp A→B at 10 µM [3]: 19 ×10⁻⁶ cm/s
- half-life [4]: 1.4 h
- Vd [5]: 1.1 L/kg
- clearance [6]: 14 mL/min/kg
- bioavailability [7]: 27%
- AUC [8]: 3.2 µM·h
- Papp B→A at 10 µM [9]: 10 ×10⁻⁶ cm/s
- Activity [10]: 10%
- half-life [11]: 2.2 h

SMILES: CC(C)(C)OC(=O)N1CC2CCC(C1)N2c1ncc(OCc2ccc(S(C)(=O)=O)cc2)cn1
- IC50 [12]: 72 nM
- EC50 [13]: 79 nM
- IC50 [14]: 92 nM

SMILES: CC(C)(C)OC(=O)N1C2CCC1CN(c1ncc(OCc3ccc(S(C)(=O)=O)cc3)cn1)C2
- IC50 [12]: 5 nM
- EC50 [13]: 11 nM
- IC50 [14]: 3 nM

SMILES: CC(C)(C)OC(=O)N1C2CCC1CN(c1ncc(OCc3ccncc3C#N)cn1)C2
- IC50 [12]: 9 nM
- EC50 [13]: 4 nM
- IC50 [14]: 1 nM

SMILES: N#Cc1cnccc1COc1cnc(N2CCN(C(=O)OC3CC(F)(F)C3(F)F)CC2)nc1 (configuration not stated)
- IC50 [12]: 758 nM
- EC50 [15]: 252 nM
- EC50 [13]: 20 nM
- IC50 [14]: 25 nM
- Activity [10]: 30%

SMILES: C[C@@H]1CN(C(=O)OC2CC(F)(F)C2(F)F)CCN1c1ncc(OCc2ccncc2C#N)cn1 (some centres not stated)
- IC50 [12]: 694 nM
- EC50 [15]: 84 nM
- EC50 [13]: 6 nM
- IC50 [14]: 6 nM

SMILES: N#Cc1cnccc1COc1cnc(N2CC3CCC(C2)N3C(=O)OC2CC(F)(F)C2(F)F)nc1 (configuration not stated)
- IC50 [12]: 65 nM
- EC50 [13]: 7 nM
- IC50 [14]: 9 nM
- Activity [10]: 3%

SMILES: N#Cc1cnccc1COc1cnc(N2CCN(C(=O)OCC(F)(F)F)CC2)nc1
- IC50 [16]: > 30000 nM
- IC50 [12]: 4990 nM
- EC50 [15]: 698 nM
- logD at 0.5 h [1]: 3
- IC50 [17]: > 30000 nM
- hepatocyte CLint [2]: 12 µL/min/1e6 cells
- Papp A→B at 10 µM [3]: 32 ×10⁻⁶ cm/s
- EC50 [13]: 47 nM
- half-life [4]: 3.9 h
- Vd [5]: 5.3 L/kg
- IC50 [18]: 10000 nM
- IC50 [14]: 18 nM
- IC50 [19]: > 30000 nM
- clearance [6]: 22 mL/min/kg
- IC50 [20]: > 30000 nM
- IC50 [21]: > 30000 nM
- fraction unbound [22]: 0.094
- bioavailability [7]: 48%
- AUC [8]: 4 µM·h
- Activity [10]: 21%
- solubility at 24 h [23]: 3.3 µM (≈ 1.39 µg/mL)
- half-life [11]: 2.1 h
- fraction unbound [24]: 0.051

SMILES: N#Cc1cnccc1COc1cnc(N2CC3CCC(C2)N3C(=O)OCC(F)(F)F)nc1
- IC50 [16]: > 30000 nM
- IC50 [12]: 104 nM
- EC50 [15]: 20 nM
- logD at 0.5 h [1]: 3
- IC50 [17]: > 30000 nM
- hepatocyte CLint [2]: 13 µL/min/1e6 cells
- Papp A→B at 10 µM [3]: 25 ×10⁻⁶ cm/s
- EC50 [13]: 9 nM
- half-life [4]: 1.7 h
- Vd [5]: 1 L/kg
- IC50 [14]: 8 nM
- IC50 [19]: > 30000 nM
- clearance [6]: 11 mL/min/kg
- IC50 [20]: > 30000 nM
- IC50 [21]: > 30000 nM
- fraction unbound [22]: 0.096
- bioavailability [7]: 17%
- AUC [8]: 2.1 µM·h
- Papp B→A at 10 µM [9]: 20 ×10⁻⁶ cm/s
- Activity [10]: 6%
- solubility at 24 h [23]: 3.8 µM (≈ 1.7 µg/mL)
- half-life [11]: 2.6 h
- fraction unbound [24]: 0.065

SMILES: CC(C)c1nc(N2CCN(c3ncc(OCc4ccncc4C#N)cn3)CC2)no1
- IC50 [12]: 2720 nM
- EC50 [15]: 242 nM
- EC50 [13]: 19 nM
- IC50 [14]: 12 nM

SMILES: CC(C)c1nc(N2C3CCC2CN(c2ncc(OCc4ccncc4C#N)cn2)C3)no1
- IC50 [12]: 122 nM
- EC50 [15]: 45 nM
- EC50 [13]: 11 nM
- IC50 [14]: 4 nM
